Test results taken from ChEMBL document CHEMBL1131050, “Benzoxazole derivatives as novel 5-HT3 receptor partial agonists in the gut” (J Med Chem, 1998).

What was measured:
[1] = test system: 5-HT3 receptor (Cavia porcellus); test: Maximal partial agonist activity at 5-hydroxytryptamine 3 receptor of isolated guinea pig ileum as ratio to 5-HT response
[2] = test system: 5-HT3 receptor (Cavia porcellus); test: Potency of partial agonist action given by concentration producing 50% of individual maximal contraction of isolated guinea pig ileum
[3] = molecular target: T1, Serotonin 3 (5-HT3) receptor (Rattus norvegicus, UniProt P35563+Q9JJ16); test: Binding affinity for 5-hydroxytryptamine 3 receptor in rat cerebral cortex, determined by displacement of [3H]GR-65630; assay type: tissue-based
T1 sequence (P35563 whole entry): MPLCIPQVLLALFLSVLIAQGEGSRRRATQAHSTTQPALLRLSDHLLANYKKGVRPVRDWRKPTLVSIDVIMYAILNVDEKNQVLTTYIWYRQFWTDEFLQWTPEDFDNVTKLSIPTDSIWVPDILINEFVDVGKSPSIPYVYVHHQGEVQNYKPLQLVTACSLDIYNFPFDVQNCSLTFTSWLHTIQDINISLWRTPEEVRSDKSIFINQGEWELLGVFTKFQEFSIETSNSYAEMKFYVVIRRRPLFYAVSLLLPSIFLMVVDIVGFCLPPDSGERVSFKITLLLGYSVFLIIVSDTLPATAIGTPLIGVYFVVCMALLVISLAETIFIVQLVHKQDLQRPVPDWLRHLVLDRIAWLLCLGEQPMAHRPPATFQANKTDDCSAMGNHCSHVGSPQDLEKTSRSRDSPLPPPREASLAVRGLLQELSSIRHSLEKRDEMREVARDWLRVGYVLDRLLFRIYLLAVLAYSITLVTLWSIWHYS
T1 sequence (Q9JJ16 whole entry): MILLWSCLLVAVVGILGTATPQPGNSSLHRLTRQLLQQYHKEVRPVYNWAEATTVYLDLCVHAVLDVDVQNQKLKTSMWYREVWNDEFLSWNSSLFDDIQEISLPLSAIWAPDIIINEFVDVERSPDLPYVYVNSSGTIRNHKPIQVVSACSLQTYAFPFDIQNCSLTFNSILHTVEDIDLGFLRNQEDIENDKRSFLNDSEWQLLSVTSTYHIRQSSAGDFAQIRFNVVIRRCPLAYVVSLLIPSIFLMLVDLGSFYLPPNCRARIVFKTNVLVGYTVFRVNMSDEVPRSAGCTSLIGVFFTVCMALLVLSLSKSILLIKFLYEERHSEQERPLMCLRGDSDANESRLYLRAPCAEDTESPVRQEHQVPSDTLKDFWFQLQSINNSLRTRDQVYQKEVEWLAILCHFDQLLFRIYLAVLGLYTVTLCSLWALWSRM
How it was run: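 Membranes from cortex of male Wistar rats (250–300 g); 0.04 mg membrane incubated with 0.2 nM […], 60 min, 22 °C; filtration, three washes, filter counting. Nonspecific binding defined with 1 mM ICS205-930. Six replicates per dose; displacement curves fitted by nonlinear regression to give IC50, converted to Ki by Cheng–Prusoff.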

Mus musculus [4] = test: Transition time (time required to evacuate the glass bead) in the distal colon in mice at dose 3 mg/kg; assay type: functional
How it was run: (§1)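 Male mice fasted 4 h. Compound given sc 20 min before a 3 mm glass bead was inserted 3 cm into the distal colon; time to expel the bead was recorded. 8 animals per group, mean ± SEM. Compared with control by ANOVA followed by Steel's multiple range test, p < 0.05.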

Mus musculus [5] = test: Transition time (time required to evacuate the glass bead) in the distal colon in mice at dose 1 mg/kg; assay type: functional
How it was run: as §1

Mus musculus [6] = test: Transition time (time required to evacuate the glass bead) in the distal colon in mice at dose 0.3 mg/kg; assay type: functional
How it was run: as §1

Mus musculus [7] = test: Inhibitory activity against 5-HT evoked diarrhea in mice, sc; assay type: functional; details: read-out: ID50 (the source's name)
Rattus norvegicus = species on record: Rattus norvegicus; test: Inhibitory dose against 5-HT-Evoked Bezold-Jarisch (B-J) reflex in rats; assay type: functional; details: read-out: ID50 (the source's name)
[8] = molecular target: T1, Serotonin 3 (5-HT3) receptor; test: Binding affinity for 5-hydroxytryptamine 3 receptor was determined by measuring displacement of [3H]GR-65630 from rat brain cortices
[9] = molecular target: GABA-A receptor; anion channel (Homo sapiens) (UniProt P14867+P47870+P18507+P28472+P48169+Q99928+Q9UN88+P34903+O00591+O14764+Q8N1C3+P18505+P78334+P47869+P31644+Q16445); test: Inhibition of [3H]flunitrazepam binding to GABA-A central benzodiazepine receptor at 10e-5 M; assay type: protein-complex assay
Mus musculus [10] = test: Transition time (time required to evacuate the glass bead) in the distal colon in mice at dose 30 mg/kg; assay type: functional
How it was run: as §1

[11] = molecular target: T2, 5-hydroxytryptamine receptor 1A (Mus musculus) (UniProt Q64264); test: Inhibitory activity against 5-hydroxytryptamine 1A receptor using [3H]8-OH-DPAT as radioligand at 10e-5 M concentration
T2 sequence (whole entry): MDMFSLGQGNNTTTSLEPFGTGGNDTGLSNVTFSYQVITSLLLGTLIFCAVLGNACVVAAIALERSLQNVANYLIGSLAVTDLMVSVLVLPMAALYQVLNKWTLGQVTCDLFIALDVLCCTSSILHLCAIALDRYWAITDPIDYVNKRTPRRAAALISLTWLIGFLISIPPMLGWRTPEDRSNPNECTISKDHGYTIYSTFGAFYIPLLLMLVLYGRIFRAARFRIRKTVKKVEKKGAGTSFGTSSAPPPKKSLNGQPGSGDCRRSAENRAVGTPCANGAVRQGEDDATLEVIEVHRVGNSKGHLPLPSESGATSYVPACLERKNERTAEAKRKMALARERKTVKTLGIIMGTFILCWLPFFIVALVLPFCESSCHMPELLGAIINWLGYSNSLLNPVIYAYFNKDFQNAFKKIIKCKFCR

[12] = test system: Alpha-1 adrenergic receptor (Rattus norvegicus); test: Inhibitory activity against Alpha-1 adrenergic receptor using [3H]prazosin as radioligand at 10e-5 M concentration
[13] = test system: Alpha-2 adrenergic receptor (Rattus norvegicus); test: Inhibitory activity against Alpha-2 adrenergic receptor using [3H]rauwolscine as radioligand at 10e-5 M concentration
[14] = molecular target: D(2) dopamine receptor (Homo sapiens) (UniProt P14416); test: Inhibitory activity against Dopamine receptor D2 using [3H]-spiperone as radioligand at 10e-5 M concentration
[15] = molecular target: D(1A) dopamine receptor (Mus musculus) (UniProt Q61616); test: Inhibitory activity against Dopamine receptor D1 using [3H]SCH-23390 as radioligand at 10e-5 M concentration at 10e-5 M concentration
[16] = molecular target: Beta-2 adrenergic receptor (Canis lupus familiaris) (UniProt P54833); test: Inhibitory activity against non-selective beta adrenergic receptor using [3H]DHA as radioligand at 10e-5 M concentration
[17] = molecular target: T3, 5-hydroxytryptamine receptor 1F (Rattus norvegicus) (UniProt P30940); test: Inhibitory activity against 5-hydroxytryptamine 1 receptor using [3H]5-HT as radioligand at 10e-5 M concentration
T3 sequence (whole entry): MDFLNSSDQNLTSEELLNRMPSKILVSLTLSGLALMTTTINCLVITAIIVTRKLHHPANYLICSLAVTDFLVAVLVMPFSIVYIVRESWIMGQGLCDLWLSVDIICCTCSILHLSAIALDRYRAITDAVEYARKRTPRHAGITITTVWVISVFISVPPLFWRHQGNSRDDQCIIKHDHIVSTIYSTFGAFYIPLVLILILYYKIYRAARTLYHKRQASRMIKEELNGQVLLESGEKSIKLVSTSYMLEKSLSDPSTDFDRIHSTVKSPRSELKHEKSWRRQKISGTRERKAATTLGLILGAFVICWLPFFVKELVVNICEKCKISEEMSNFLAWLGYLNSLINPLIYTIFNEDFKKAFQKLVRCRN

[18] = molecular target: 5-hydroxytryptamine receptor 2A (Bos taurus) (UniProt Q75Z89); test: Inhibitory activity against 5-hydroxytryptamine 2 receptor using [3H]-ketanserin as radioligand at 10e-5 M concentration
Chain of 5-hydroxytryptamine receptor 2A (Bos taurus) (Q75Z89 whole entry): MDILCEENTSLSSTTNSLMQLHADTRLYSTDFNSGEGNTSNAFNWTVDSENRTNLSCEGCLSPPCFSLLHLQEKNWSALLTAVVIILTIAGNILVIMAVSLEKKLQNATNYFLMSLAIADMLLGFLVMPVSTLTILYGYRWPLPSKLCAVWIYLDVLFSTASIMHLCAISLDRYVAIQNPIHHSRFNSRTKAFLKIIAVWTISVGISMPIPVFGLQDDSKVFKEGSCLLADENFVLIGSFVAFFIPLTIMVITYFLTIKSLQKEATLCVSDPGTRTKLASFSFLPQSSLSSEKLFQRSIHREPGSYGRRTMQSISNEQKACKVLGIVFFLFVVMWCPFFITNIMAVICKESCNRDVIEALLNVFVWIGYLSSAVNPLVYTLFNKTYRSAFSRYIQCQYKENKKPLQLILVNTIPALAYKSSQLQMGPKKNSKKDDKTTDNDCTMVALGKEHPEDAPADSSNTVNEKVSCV

Chain of D(1A) dopamine receptor (Mus musculus) (Q61616 whole entry): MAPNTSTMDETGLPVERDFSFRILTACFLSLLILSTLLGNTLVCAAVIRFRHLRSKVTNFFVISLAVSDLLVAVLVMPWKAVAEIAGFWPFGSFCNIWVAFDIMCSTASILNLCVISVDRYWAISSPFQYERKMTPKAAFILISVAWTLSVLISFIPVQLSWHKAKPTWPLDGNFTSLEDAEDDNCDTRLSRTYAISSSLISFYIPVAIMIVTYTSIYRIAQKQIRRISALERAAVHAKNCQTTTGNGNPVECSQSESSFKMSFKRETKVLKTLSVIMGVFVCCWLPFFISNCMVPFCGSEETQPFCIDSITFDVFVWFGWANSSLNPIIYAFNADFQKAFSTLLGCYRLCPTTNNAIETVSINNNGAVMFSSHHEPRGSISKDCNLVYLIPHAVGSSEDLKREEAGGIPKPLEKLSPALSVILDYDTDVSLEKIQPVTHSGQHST
Chain of D(2) dopamine receptor (Homo sapiens) (P14416 whole entry): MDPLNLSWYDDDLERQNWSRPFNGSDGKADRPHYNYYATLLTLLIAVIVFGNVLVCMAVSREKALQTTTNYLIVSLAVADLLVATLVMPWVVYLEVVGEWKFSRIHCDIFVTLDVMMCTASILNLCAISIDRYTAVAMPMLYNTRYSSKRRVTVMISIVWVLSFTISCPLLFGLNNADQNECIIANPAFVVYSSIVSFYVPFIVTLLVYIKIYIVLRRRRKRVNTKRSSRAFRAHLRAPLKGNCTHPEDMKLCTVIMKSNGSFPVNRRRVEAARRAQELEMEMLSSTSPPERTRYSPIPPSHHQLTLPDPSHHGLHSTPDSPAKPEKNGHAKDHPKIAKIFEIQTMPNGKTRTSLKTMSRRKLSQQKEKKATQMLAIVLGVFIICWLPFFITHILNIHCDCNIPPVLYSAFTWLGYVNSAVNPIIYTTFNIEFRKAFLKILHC
Chain of Beta-2 adrenergic receptor (Canis lupus familiaris) (P54833 whole entry, looked up): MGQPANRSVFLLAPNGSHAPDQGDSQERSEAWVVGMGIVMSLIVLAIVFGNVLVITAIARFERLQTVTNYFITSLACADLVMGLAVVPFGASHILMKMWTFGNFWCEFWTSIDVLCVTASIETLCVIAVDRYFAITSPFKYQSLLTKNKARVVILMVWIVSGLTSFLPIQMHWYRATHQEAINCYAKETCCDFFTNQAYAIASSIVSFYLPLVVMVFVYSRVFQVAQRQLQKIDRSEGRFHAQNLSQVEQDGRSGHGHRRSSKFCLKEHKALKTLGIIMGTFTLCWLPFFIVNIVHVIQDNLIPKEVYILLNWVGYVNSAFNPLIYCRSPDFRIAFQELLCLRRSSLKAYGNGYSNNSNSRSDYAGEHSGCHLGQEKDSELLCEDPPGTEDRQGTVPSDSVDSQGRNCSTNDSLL

| Compound | IA [1] | pD2 [2] | inhibition at 10^-7 M [3] [%] | other results |
| --- | --- | --- | --- | --- |
| Cc1cc2nc(N3CCN(C)CC3)oc2cc1C | 0.66 | 6.16 | 32 | – |
| Cc1ccc2nc(N3CCN(C)CC3)oc2c1 | 0.85 | 5.15 | 74 | – |
| CN1CCCN(c2nc3cc(Cl)ccc3o2)CC1 | 0.31 | 7 | 87 | – |
| Cc1cc2oc(N3CCN(C)CC3)nc2cc1Cl | 0.28 | 6.28 | 95 | – |
| CN1CCN(c2nc3cc(Br)ccc3o2)CC1 | 0.48 | 6.21 | 92 | – |
| Cc1ccc2oc(N3CCN(C)CC3)nc2c1 | 0.72 | 6 | 83 | – |
| Cc1c(Cl)cc2nc(N3CCN(C)CC3)oc2c1Cl | 0.1 | 6.64 | 96 | – |
| CN1CCN(c2nc3cc(F)ccc3o2)CC1 | 0.64 | 5.57 | 91 | – |
| Cc1cccc2oc(N3CCN(C)CC3)nc12 | – | < 5 | 25 | – |
| c1ccc2oc(N3CCNCC3)nc2c1 | – | – | 83 | – |
| CN1CCN(c2nc3ccccc3o2)CC1 | 0.62 | 5.01 | 55 | – |
| CN1CCN(c2nc3cc(Cl)cc(Cl)c3o2)CC1 | 0.14 | 6.51 | 62 | – |
| c1ccc2oc(C3CCNCC3)nc2c1 | 0.31 | 5.59 | 39 | – |
| Cc1cc(Cl)cc2nc(N3CCN(C)CC3)oc12 | 0.24 | 6.7 | 85 | – |
| CCc1ccc2oc(N3CCN(C)CC3)nc2c1 | – | < 5 | 11 | – |
| CN1CCN(c2nc3cc(C(F)(F)F)ccc3o2)CC1 | – | < 5 | 22 | – |
| c1ccc2oc(N3CCCCC3)nc2c1 | – | < 5 | – | – |
| CN1C2CCCC1CC(NC(=O)c1nn(C)c3ccccc13)C2 (stereo not given) [GRANISETRON] | – | – | – | Time (Mus musculus [4]): 827 s; Time (Mus musculus [5]): 614 s; Time (Mus musculus [6]): 373 s |
| Cc1cccc2nc(N3CCN(C)CC3)oc12 | 0.58 | 5.46 | 77 | – |
| CN1CCN(c2nc3cc(Cl)ccc3o2)CC1 | 0.5 | 6.07 | 94 | – |
| Cc1c(Cl)cc2nc(N3CCN(C)CC3)oc2c1C | 0.14 | 6.67 | 101 | – |
| CN1CCCN(c2nc3ccccc3o2)CC1 | 0.54 | 6.03 | 86 | – |
| Cc1cc(C)c2oc(N3CCN(C)CC3)nc2c1 | 0.62 | 6.32 | 94 | – |
| Cc1cc(Cl)cc2nc(N3CCCN(C)CC3)oc12 | 0.12 | 7.76 | 98 | ED50 (Mus musculus [7]): 0.3 mg/kg; Time (Mus musculus [4]): 357.2 s; ED50 (Rattus norvegicus): 0.0876 mg/kg; Ki [8]: 1.1 nM; inhibition [9]: 12%; Time (Mus musculus [6]): 262.6 s; Time (Mus musculus [10]): 328.8 s; inhibition [11]: -3%; inhibition [12]: 22%; inhibition [13]: 33%; inhibition [14]: 5%; inhibition [15]: 18%; inhibition [16]: 24%; inhibition [17]: 14%; inhibition [18]: 23% |
